In ChEMBL document CHEMBL3785002, “Lead optimization of the VU0486321 series of mGlu1 PAMs. Part 3. Engineering plasma stability by discovery and optimization of isoindolinone analogs” (Bioorg Med Chem Lett, 2016):
pEC50: −log10 of the molar value.

How the values were obtained:
[1] = target: T1, Metabotropic glutamate receptor 1 (Homo sapiens, UniProt Q13255); assay: Positive allosteric modulatory activity at human mGlu1 receptor expressed in wild type T-Rex293 cells assessed as increase in glutamate-induced calcium mobilization pre-incubated for 2.5 mins before glutamate stimulation for 1 min; assay type: functional, cell-based; details: for pEC50: read-out: EC50; for EC50: read-out: pEC50 (converted)
Summary of the method: (§1)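 Tetracycline-inducible human mGlu1 WT T-REx-293 cells were induced overnight with 50 ng/mL tetracycline in dialyzed-FBS medium. Cells were loaded with 1.15 μM Fluo-4 AM in HBSS/20 mM HEPES/2.5 mM probenecid for 45 min at 37 °C. Compounds (half-log series in DMSO) were added for 2.5 min, then an EC20 of glutamate for 1 min. Calcium flux was read on Flexstation; ECmax glutamate served as reference. n=3 in triplicate.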
Target sequence in this assay (Q13255 whole entry): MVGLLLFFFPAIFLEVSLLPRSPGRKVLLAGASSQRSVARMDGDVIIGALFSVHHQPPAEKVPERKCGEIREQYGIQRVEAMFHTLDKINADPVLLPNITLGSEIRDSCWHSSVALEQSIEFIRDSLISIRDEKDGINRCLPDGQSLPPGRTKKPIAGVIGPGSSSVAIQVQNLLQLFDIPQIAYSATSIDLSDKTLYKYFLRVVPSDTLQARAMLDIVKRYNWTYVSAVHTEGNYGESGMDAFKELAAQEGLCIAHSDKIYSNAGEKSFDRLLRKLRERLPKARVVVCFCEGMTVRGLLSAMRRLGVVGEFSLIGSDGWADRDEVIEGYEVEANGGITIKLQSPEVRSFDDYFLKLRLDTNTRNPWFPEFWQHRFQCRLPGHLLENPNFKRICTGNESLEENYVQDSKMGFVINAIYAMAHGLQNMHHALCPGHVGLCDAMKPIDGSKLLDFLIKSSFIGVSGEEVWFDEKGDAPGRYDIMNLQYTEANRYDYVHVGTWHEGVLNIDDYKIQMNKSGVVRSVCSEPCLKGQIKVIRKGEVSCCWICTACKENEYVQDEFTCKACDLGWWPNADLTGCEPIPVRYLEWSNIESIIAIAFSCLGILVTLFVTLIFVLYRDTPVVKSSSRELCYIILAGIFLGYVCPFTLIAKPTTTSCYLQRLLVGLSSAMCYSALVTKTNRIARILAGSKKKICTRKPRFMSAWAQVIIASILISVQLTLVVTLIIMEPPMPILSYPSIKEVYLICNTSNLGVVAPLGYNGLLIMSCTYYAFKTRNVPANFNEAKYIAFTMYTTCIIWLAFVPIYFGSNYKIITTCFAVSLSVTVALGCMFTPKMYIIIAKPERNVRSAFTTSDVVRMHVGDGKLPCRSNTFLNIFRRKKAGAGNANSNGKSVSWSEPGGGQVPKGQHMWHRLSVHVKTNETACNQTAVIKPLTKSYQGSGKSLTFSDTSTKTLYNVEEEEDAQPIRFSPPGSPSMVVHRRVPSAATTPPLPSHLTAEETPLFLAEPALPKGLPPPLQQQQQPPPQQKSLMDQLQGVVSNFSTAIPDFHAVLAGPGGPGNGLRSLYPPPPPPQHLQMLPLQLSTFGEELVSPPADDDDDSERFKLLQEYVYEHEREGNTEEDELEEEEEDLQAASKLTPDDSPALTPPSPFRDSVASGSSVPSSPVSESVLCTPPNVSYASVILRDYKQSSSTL

[2] = target: T1, Metabotropic glutamate receptor 1; assay: Positive allosteric modulatory activity at human mGlu1 receptor expressed in wild type T-Rex293 cells assessed as increase in glutamate-induced calcium mobilization pre-incubated for 2.5 mins before glutamate stimulation for 1 min relative to glutamate alone; assay type: functional, cell-based; summary of the method: as §1
Target sequence in this assay (Q13255 19-1194 limits assumed): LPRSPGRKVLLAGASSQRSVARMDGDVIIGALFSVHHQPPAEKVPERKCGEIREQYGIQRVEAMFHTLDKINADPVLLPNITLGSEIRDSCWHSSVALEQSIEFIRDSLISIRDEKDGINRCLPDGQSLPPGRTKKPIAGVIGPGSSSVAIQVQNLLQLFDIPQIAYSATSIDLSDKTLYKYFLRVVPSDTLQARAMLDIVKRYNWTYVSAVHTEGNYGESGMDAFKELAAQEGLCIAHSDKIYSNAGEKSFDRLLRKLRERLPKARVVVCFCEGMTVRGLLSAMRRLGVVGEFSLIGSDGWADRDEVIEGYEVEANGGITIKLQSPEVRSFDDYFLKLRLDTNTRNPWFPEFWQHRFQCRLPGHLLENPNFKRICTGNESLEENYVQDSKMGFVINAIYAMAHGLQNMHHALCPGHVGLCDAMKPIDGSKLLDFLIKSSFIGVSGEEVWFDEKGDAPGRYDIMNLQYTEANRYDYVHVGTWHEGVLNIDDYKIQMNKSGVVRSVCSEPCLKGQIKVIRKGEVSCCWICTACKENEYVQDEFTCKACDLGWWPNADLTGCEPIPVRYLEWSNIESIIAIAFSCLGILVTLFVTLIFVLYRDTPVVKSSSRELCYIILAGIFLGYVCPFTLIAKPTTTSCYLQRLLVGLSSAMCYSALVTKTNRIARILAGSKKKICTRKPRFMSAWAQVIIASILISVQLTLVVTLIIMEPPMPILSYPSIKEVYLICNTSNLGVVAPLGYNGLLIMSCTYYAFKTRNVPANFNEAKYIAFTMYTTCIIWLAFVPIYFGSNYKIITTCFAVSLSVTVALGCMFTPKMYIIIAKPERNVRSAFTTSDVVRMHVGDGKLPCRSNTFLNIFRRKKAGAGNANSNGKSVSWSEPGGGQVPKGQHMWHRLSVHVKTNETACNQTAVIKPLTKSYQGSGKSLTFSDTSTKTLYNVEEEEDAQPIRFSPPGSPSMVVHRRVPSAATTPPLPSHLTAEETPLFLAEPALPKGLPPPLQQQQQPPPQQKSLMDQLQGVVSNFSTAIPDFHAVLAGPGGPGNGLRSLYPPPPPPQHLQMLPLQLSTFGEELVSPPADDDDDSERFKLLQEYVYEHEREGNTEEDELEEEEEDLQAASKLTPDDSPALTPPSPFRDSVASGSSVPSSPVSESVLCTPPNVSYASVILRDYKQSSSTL

T-Rex 293 = assay: Selectivity ratio of EC50 for human mGlu4 receptor expressed in wild type T-Rex 293 cells to EC50 for human mGlu1 receptor expressed in wild type T-Rex 293 cells; assay type: cell-based; details: T-Rex293
[3] = Fraction unbound in human plasma; assay type: ADME, cell-free
[4] = Fraction unbound in rat plasma; assay type: ADME, cell-free
[5] = Intrinsic clearance in human; assay type: ADME, organism-based; details: in vivo
[6] = Intrinsic clearance in rat; assay type: ADME, organism-based; details: in vivo
Plasma [7] = assay: Stability in rat plasma; assay type: ADME, cell-free
Plasma [8] = assay: Stability in human plasma; assay type: ADME, cell-free
Cytochrome P450 3A4 = Cytochrome P450 3A4 (Homo sapiens, UniProt P08684); assay: Inhibition of […] (unknown origin); assay type: ADME; details: human
Cytochrome P450 1A2 = target: T2, Cytochrome P450 1A2 (Homo sapiens, UniProt P05177); assay: Inhibition of CYP1A2 (unknown origin); assay type: ADME; details: human
T2 sequence (P05177 whole entry): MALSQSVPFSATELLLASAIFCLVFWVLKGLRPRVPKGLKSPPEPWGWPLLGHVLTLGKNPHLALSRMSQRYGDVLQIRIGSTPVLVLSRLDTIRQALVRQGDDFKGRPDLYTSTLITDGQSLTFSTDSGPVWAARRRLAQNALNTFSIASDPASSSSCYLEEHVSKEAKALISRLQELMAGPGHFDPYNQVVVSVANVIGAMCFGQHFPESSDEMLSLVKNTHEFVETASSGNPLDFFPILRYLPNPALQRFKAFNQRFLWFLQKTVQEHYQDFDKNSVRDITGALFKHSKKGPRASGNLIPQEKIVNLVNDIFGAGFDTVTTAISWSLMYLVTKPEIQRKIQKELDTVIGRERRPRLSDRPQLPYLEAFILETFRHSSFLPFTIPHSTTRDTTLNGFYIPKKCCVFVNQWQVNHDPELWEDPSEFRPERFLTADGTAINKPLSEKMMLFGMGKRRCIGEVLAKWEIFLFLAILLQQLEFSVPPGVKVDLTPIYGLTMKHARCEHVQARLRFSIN

Cytochrome P450 2C9 = Cytochrome P450 2C9 (Homo sapiens, UniProt P11712); assay: Inhibition of CYP2C9 (unknown origin); assay type: ADME; details: human
Cytochrome P450 2D6 = Cytochrome P450 2D6 (Homo sapiens, UniProt P10635); assay: Inhibition of CYP2D6 (unknown origin); assay type: ADME; details: human
Cytochrome P450 2D6, sequence (P10635 whole entry): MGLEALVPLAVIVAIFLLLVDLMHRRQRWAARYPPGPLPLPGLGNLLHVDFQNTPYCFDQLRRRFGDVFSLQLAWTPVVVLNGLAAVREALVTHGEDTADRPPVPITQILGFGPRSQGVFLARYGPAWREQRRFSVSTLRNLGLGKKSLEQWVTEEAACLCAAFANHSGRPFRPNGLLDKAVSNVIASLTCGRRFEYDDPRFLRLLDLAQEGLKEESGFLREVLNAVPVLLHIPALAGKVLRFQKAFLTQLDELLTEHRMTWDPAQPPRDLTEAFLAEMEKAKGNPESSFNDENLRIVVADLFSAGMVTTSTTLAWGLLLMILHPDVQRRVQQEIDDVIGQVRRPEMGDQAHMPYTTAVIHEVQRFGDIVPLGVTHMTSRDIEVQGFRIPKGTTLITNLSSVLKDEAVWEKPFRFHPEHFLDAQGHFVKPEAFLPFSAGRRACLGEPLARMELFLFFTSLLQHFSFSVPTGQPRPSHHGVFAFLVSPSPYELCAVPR

Cytochrome P450 3A4, sequence (P08684 whole entry): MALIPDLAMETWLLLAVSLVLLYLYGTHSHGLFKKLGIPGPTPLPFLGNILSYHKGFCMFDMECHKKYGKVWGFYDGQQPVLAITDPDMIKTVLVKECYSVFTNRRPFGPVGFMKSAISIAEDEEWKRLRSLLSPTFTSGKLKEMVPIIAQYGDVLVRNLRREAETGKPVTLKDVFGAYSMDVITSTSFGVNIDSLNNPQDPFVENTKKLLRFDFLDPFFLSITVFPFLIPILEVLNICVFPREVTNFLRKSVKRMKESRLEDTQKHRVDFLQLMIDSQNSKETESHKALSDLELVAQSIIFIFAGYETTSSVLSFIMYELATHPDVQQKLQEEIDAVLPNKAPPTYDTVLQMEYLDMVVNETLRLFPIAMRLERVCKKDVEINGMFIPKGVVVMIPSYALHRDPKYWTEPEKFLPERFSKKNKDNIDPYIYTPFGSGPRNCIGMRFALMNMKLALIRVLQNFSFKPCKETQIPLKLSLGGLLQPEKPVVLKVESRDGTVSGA
Cytochrome P450 2C9, sequence (P11712 whole entry): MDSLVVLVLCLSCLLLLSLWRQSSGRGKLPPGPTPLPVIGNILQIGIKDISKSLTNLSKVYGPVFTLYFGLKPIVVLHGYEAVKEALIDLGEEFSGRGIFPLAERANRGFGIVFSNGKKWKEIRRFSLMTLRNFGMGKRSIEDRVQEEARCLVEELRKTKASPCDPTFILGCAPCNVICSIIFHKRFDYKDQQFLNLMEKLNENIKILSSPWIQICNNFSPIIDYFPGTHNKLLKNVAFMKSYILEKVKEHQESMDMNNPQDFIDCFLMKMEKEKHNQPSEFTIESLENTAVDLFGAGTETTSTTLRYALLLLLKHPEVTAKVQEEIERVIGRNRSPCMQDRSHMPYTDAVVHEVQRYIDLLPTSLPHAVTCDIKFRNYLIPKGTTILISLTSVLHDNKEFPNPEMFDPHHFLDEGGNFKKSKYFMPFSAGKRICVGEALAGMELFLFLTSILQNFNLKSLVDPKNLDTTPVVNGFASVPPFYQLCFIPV

Structure (SMILES) | pEC50 [1] | %max [2] | other results
Cc1ccoc1C(=O)Nc1ccc(N2Cc3ccccc3C2)c(Cl)c1 | 5.75 | 95% | 
Cc1ccoc1C(=O)Nc1ccc(N2Cc3cccc(Cl)c3C2=O)cc1F | < 5.00 |  | 
Cc1ccoc1C(=O)Nc1ccc(N2C(=O)c3ccccc3C2=O)cc1F |  |  | Ratio EC50 (T-Rex 293): > 793
Cc1cccnc1C(=O)Nc1ccc(N2Cc3ccccc3C2=O)c(Cl)c1 | < 5.00 |  | 
Cc1ccc2c(c1)C(=O)N(c1ccc(NC(=O)c3occc3C)c(F)c1)C2=O | 7.59 | 70% | Ratio EC50 (T-Rex 293): > 450
Cc1scnc1C(=O)Nc1ccc(N2Cc3cccc(Cl)c3C2=O)c(Cl)c1 | 5.33 | 69% | EC50 [1]: 4790 nM
Cc1ccoc1C(=O)Nc1ccc(N2C(=O)c3cccc(F)c3C2=O)c(Cl)c1 |  |  | Ratio EC50 (T-Rex 293): 35
Cc1ccoc1C(=O)Nc1ccc(N2CCc3ccccc3C2=O)c(Cl)c1 | 6.11 | 94% | 
O=C(Nc1ccc(N2Cc3cccc(Cl)c3C2=O)c(Cl)c1)c1ncccc1Cl | < 5.00 | 51% | 
Cc1ccoc1C(=O)Nc1ccc(N2CCc3ccccc3C2)c(Cl)c1 | 5.61 | 107% | EC50 [1]: 1320 nM
Cc1ccoc1C(=O)Nc1ccc(N2CCc3ccccc32)c(Cl)c1 | 5.24 | 82% | 
Cc1ccoc1C(=O)Nc1ccc(N2CCOc3ccccc32)c(Cl)c1 | 5.44 | 99% | 
Cc1scnc1C(=O)Nc1ccc(N2Cc3c(Cl)cccc3C2=O)c(Cl)c1 | 6.02 | 66% | 
Cc1ccoc1C(=O)Nc1ccc(N2Cc3cccc(Cl)c3C2=O)c(Cl)c1Cl | 5.19 | 81% | EC50 [1]: 6610 nM
Cc1ccoc1C(=O)Nc1ccc(N2Cc3c(C)cccc3C2=O)c(Cl)c1 | 5.97 | 89% | EC50 [1]: 1100 nM; fraction unbound [3]: < 0.01; fraction unbound [4]: < 0.01
Cc1ccoc1C(=O)Nc1ccc(N2C(=O)[C@H]3CCCC[C@H]3C2=O)c(Cl)c1 | < 5.00 |  | 
Cc1ccoc1C(=O)Nc1ccc(N2C(=O)Cc3ccccc3C2=O)c(Cl)c1 | 6.62 | 105% | EC50 [1]: 224 nM; CLhep predicted [5]: 13.5 mL/min/kg; CLhep predicted [6]: 54 mL/min/kg; Stability (Plasma [7]): Unstable; Stability (Plasma [8]): Unstable; inhibition (INH) (Cytochrome P450 3A4): Not Active; inhibition (INH) (Cytochrome P450 1A2): Not Active; inhibition (INH) (Cytochrome P450 2C9): Not Active; inhibition (INH) (Cytochrome P450 2D6): Not Active
Cc1ccoc1C(=O)Nc1ccc(N2Cc3ncccc3C2=O)c(Cl)c1 | < 5.00 |  | fraction unbound [3]: < 0.01; fraction unbound [4]: < 0.01
Cc1ccoc1C(=O)Nc1ccc(N2Cc3cccc(Cl)c3C2=O)c(Cl)c1 | 6.32 | 108% | fraction unbound [3]: < 0.01; fraction unbound [4]: < 0.01
Cc1ccoc1C(=O)Nc1ccc(N2Cc3c(Cl)cccc3C2=O)c(Cl)c1Cl | < 5.00 |  | 
Cc1ccoc1C(=O)Nc1ccc(N2Cc3c(Br)cccc3C2=O)c(Cl)c1 | 6.41 | 99% | fraction unbound [3]: < 0.01; fraction unbound [4]: < 0.01
Cc1ccoc1C(=O)Nc1ccc(N2Cc3cccnc3C2=O)c(Cl)c1 | < 5.00 |  | fraction unbound [3]: < 0.01; fraction unbound [4]: < 0.01
Cc1ccoc1C(=O)Nc1ccc(N2Cc3nccnc3C2=O)c(Cl)c1 | < 5.00 |  | fraction unbound [3]: < 0.01; fraction unbound [4]: < 0.01
Cc1ccoc1C(=O)Nc1ccc(N2C(=O)CCc3ccccc32)c(Cl)c1 | 5.89 | 107% | EC50 [1]: 1320 nM; Stability (Plasma [7]): Stable; Stability (Plasma [8]): Stable
Cc1ccoc1C(=O)Nc1ccc(N2C(=O)Cc3ccccc32)c(Cl)c1 | < 5.00 |  | 
